# Bioassay records from PubChem.
# Rows were chosen to be rich in hits. Some 3.5% of all compounds tested hit in one or more screens of this group.
# MrgX1 allo act – human MrgX1 positive allosteric modulation, primary screen | 0.63% of 310,000 active | AID 588675 | MrgX1-HEK293, Fluo-4 calcium flux, FDSS; active compounds read high | B-score at 10 µM;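 active = plate-corrected calcium response at least 3 library SD above typical, normal starting fluorescence, not activating the receptor alone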;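 also: compound read alongside a low EC10 to EC30 dose of BAM8-22 agonist; peak minus trough fluorescence over baseline measured at the second addition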
# Target sequence (Q96LB2 whole entry, looked up): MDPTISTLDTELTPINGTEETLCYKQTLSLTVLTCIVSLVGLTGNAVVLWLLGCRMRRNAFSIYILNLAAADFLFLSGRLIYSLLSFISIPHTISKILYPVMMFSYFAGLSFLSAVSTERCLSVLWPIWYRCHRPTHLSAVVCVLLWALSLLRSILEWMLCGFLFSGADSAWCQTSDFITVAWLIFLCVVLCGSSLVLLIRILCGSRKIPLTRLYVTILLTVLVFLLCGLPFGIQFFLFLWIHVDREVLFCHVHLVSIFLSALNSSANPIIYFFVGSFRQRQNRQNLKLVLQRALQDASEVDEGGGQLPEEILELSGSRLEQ
# MrgX1 ag – agonists of human MrgX1 receptor; Q96LB2; AID 588627; MrgX1-HEK293 cells, Fluo-4 calcium fluorescence, agonist mode; active compounds read high; B-score at 10 µM; 0.44% of 310,000 active;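 active = calcium response B-score plate-corrected fluorescence ratio at least 3 library SD, with starting fluorescence B-score inside 5 SD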
#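 Assay system: stable human MrgX1 HEK293 cell line. Quantity: 15,000 cells per well. Schedule: cells plated overnight, dye loaded 0.5 h 37 °C, 0.5 h room temperature. Detection: Fluo-4 NW calcium-flux fluorescence, kinetic read. Read-out basis: peak-minus-minimum fluorescence over baseline, converted to B scores. Control set: positive and negative control wells on each plate.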
# MrgX1 antag – human MrgX1 receptor antagonism, primary screen; MRGX1-HEK293 calcium flux, Fluo-4, BAM8-22 antagonism; active compounds read low; Q96LB2; 1.3% of 310,000 active; B-score at 10 µM;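 active = calcium-response B-score plate-corrected more than 3 library SD below zero, starting fluorescence within 5 deviations, no agonist response on first addition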;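 also: peak minus trough fluorescence over baseline after final BAM8-22 challenge near maximal dose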
# RGS4 pot – RGS4 potentiation or activation. 0.92% of 310,000 active. B-score at 10 µM. AID 463111. HEK293 M3R/inducible RGS4, carbachol calcium flux Fluo4; active compounds read low;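 active = B-score of the integrated calcium signal more than 4 SD below the library mean, with starting fluorescence not abnormally high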;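 also: negative B-score means reduced calcium response which marks RGS4 activation or potentiation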
#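 System – HEK293 FlpIn-TREx cells, stable M3R, doxycycline-inducible RGS4 · Reagent – ECmax carbachol challenge · Times – compound preincubation 20 min at room temperature before agonist · Technique – Fluo4 fluorescence kinetic imaging of calcium · Measure – B score of integrated Fluo4 ratio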
# RGS4 inh – inhibitors of human RGS4; P49798; HEK293 M3R/RGS4 inducible, Fluo-4 calcium flux; active compounds read high; triggered by carbachol at its EC20; B-score at 10 µM; 0.45% of 310,000 active;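 active = B-score, a plate-corrected calcium signal, over three deviations above library mean, with baseline fluorescence within five deviations of library mean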;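 also: RGS4 expression induced by doxycycline in cells with stable M3 receptor; B-score is computed from the integrated fluorescence ratio over baseline after carbachol; higher B-score means a larger calcium signal and so more RGS4 inhibition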
# Target sequence (P49798 whole entry, looked up): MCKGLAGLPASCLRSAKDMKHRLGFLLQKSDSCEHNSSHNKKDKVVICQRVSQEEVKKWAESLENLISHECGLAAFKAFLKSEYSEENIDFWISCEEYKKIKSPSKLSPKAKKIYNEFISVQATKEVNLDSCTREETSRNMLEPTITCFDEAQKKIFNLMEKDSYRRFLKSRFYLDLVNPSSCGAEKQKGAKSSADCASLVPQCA
# MrgX1 antag conf – human MrgX1 receptor antagonism, re-confirmation screen; shares compounds with MrgX1 antag; MrgX1-HEK293, BAM8-22 calcium flux, Fluo-4; active compounds read low; remaining BAM8-22 calcium response % of control (active compounds read low), % at 10 µM; 19% of 2,300 active; AID 602420;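 active = remaining agonist calcium response no higher than 100% minus 3 SD of agonist-only control wells, with starting fluorescence near control levels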;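 also: agonist BAM8-22 given at a near maximal EC90 to ECmax level; peak minus minimum fluorescence divided by baseline after agonist addition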
# HEK293 Ca flux – counter-screen for MrgX1 antagonists: effect in parental HEK293 cells | shares compounds with MrgX1 antag | Fluo-4 calcium fluorescence, FDSS | fluorescence ratio F(max-min)/F0 at 10 µM | 2% of 4,000 active;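 active = duplicate-averaged calcium fluorescence ratio at least three times the standard deviation of buffer wells, a nonspecific response in parental cells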
# HEK293 Ca counter – MrgX1 allosteric activator counter-screen hit in parental HEK293 cells | shares compounds with MrgX1 antag | parental HEK293 calcium flux, Fluo-4 fluorescence ratio; active compounds read high | fluorescence ratio F(max-min)/F0 at 10 µM | 0.4% of 4,000 active | AID 624114;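 active = calcium fluorescence ratio, averaged over duplicates, at least 3 SD of the buffer-well ratio, meaning a nonspecific response in receptor-free cells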;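 also: untransfected parental HEK293 lacking MrgX1 used as counterscreen for MrgX1 allosteric activators; fluorescence change taken during the second addition on a kinetic imager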
# HEK293 Ca cntr2 – counter-screen for MrgX1 activators: effect in parental HEK293 cells. 8.7% of 4,000 active. shares compounds with MrgX1 antag. Fluo-4 calcium fluorescence (FDSS); active compounds read high. AID 624115. fluorescence ratio F(max-min)/F0 at 10 µM;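 active = calcium fluorescence ratio at least three times the spread of buffer wells, meaning a non-specific response in parental cells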
# Numbers without * were called inactive; i = inactive; nt = no result given.
SMILES,MrgX1 allo act,MrgX1 ag,MrgX1 antag,RGS4 pot,RGS4 inh,MrgX1 antag conf,HEK293 Ca flux,HEK293 Ca counter,HEK293 Ca cntr2
O=C(Cn1nnc(-c2ccc(CN3CCOCC3)cc2)n1)N(c1ccccc1)c1ccccc1,i,i,-8.58*,i,i,i,i,i,i
CCCCCCCNC(=O)CN1C(=O)CSc2ccc(S(=O)(=O)N3CCOCC3)cc21,i,i,i,i,i,nt,nt,nt,nt
CCS(=O)(=O)N1CCC(NC(=O)C(Cc2ccc(OC)c(OC)c2)NC(C)=O)CC1 (stereo not given),i,i,i,i,i,nt,nt,nt,nt
CC(c1ccccc1C(O)(c1ccccc1)c1ccccc1)N(C)C (stereo not given),i,i,-5.36*,i,i,i,i,i,i
CCN(CC(=O)NC(C)(C)C)Cc1cc(=O)n2c(-c3ccccc3)csc2n1,i,i,-4.72*,i,i,i,i,i,i
O=C(NCC1CCCO1)c1ccc(N2C(=O)C3CCCCC3C2=O)cc1 (stereo not given),i,i,i,i,i,nt,nt,nt,nt
Cc1ccc(C)c(NC(=O)CN(C)C(=O)c2ccc3[nH]c4c(c3c2)CC(C)CC4)c1 (stereo not given),i,i,i,i,i,nt,nt,nt,nt
Cc1cccc(C)c1NS(=O)(=O)c1c(C(=O)N2CCCCC2)c(C)n(C)c1C,i,i,i,i,i,nt,nt,nt,nt
O=C1C(C=NCc2ccco2)=C(O)c2ccccc21,i,i,-8.63*,i,i,i,i,i,i
COc1ccc2[nH]cc(C=O)c2c1,i,i,i,i,i,nt,nt,nt,nt
COc1ccc(NC(=S)N2CCCC(c3nc4ccc(C)cc4[nH]3)C2)cc1 (stereo not given),i,i,-9.53*,i,i,i,i,i,i
CC1(C)CC(=O)c2c(-c3cccs3)n[nH]c2C1,i,i,-5.43*,i,i,i,i,i,i
Cc1ccc(Cl)cc1NS(=O)(=O)N1CCOCC1,i,i,i,i,i,nt,nt,nt,nt
COc1ccccc1NCC(O)Cn1c2ccccc2c2ccccc21 (stereo not given),i,i,i,i,i,nt,nt,nt,nt
Cc1cccc(CNC(=O)Cn2ccc3cc(S(=O)(=O)N4CCCC4)ccc32)c1,i,i,-6.79*,i,i,i,i,i,i
O=C(Nc1ccccc1)Nc1cccc(C(F)(F)F)c1,i,i,-5.24*,i,i,84.2%*,i,i,i
CC1CCN(C(C(=O)Nc2ccc(C(C)C)cc2)c2ccc3c(c2)OCO3)CC1 (stereo not given),i,i,-5.36*,i,i,i,i,i,i
O=C1c2ccccc2C(=O)N1Cc1cc(-c2ccc(Cl)cc2)no1,i,i,i,i,i,nt,nt,nt,nt
COc1ccc(-c2cc(C(=O)N3CCN(C(c4ccccc4)c4ccccc4)CC3)no2)cc1OC,i,i,-5.33*,i,i,i,i,i,i
Cc1nc(SCC(=O)Nc2ccc3c(c2)OCCO3)c2oc3ccccc3c2n1,i,i,-7.5*,i,i,i,i,i,i
CCn1cc(CCC(=O)NCCN2CCOCC2)c2ccccc21,i,i,i,i,i,nt,nt,nt,nt
Cc1cccc(NC(=O)CSc2nnc(CNC(=O)c3ccc(S(=O)(=O)N(C)C)cc3)n2-c2ccc(F)cc2)c1,i,i,i,i,i,nt,nt,nt,nt
O=C(/C=C/c1ccc(O)cc1)c1ccccc1,i,i,i,i,i,nt,nt,nt,nt
O=C(O)c1ccc(-c2nc3ccccc3s2)o1,i,i,i,i,i,nt,nt,nt,nt
FC(F)(F)c1cc(C(F)(F)F)c2ccc(N3CCN(c4ccc(Cl)cc4)CC3)nc2n1,i,i,i,i,i,nt,nt,nt,nt
SMILES,MrgX1 allo act,MrgX1 ag,MrgX1 antag,RGS4 pot,RGS4 inh,MrgX1 antag conf,HEK293 Ca flux,HEK293 Ca counter,HEK293 Ca cntr2
COc1cccc(CN(C)C(=S)Nc2cccc(C)c2)c1,i,i,-4.89*,i,i,i,i,i,i
CCOC(=O)N1CCC(NC(=O)CS(=O)(=O)Cc2nc(-c3ccccc3C)oc2C)CC1,i,i,-5.3*,i,i,i,i,i,i
CCC(C)C(=O)Nc1nc(C)c(-c2csc(Nc3cc(OC)ccc3OC)n2)s1 (stereo not given),i,i,-5.95*,i,i,i,i,i,i
NC(=Nc1ccccc1)NC(=O)c1nc(Cl)c(N)nc1N,i,i,i,i,i,nt,nt,nt,nt
Cc1nn(-c2ccc(N3CCOCC3)nn2)c(C)c1CCC(=O)NCc1ccccc1,i,i,i,i,i,nt,nt,nt,nt
NS(=O)(=O)c1ccc(NC(=O)COC(=O)COc2ccccc2)cc1,i,i,i,i,i,nt,nt,nt,nt
COc1ccccc1Nc1nc2ccccc2n1C,i,i,-4.81*,i,i,i,i,i,i
OCC[C@@H]1C[C@@H](O)[C@H](O)[C@@]2(CCc3ccccc3CO2)O1,i,i,-5.01*,i,i,i,i,i,i
COCCNC(=O)c1cc2oc3ccccc3c2n1C,i,i,-5.02*,i,i,i,i,i,i
O=Nc1ccc(NOC(=O)c2ccccc2)cc1,i,i,i,i,i,nt,nt,nt,nt
O=C(NCCCN1CCOCC1)c1cc2ccccc2cc1O,i,i,-4.73*,i,i,i,i,i,i
O=C(Nc1cc2c3c(c1)CC(=O)N3CCC2)c1ccc(Br)o1,i,i,i,i,i,nt,nt,nt,nt
Cc1nc2ccccc2nc(C)c1=NOCc1ccccc1Cl,i,i,i,i,i,nt,nt,nt,nt
O=C(CSc1nnc(NC(=O)C2CC(=O)N(c3ccc(F)cc3)C2)s1)NC1CCCC1 (stereo not given),i,i,-4.88*,i,i,i,i,i,i
O=C(O)c1ccc(Br)c(S(=O)(=O)N2CCCC2)c1,i,i,-5.63*,i,i,i,i,i,i
